# CHO parental Ca: counter-screen for OX1R antagonists: effect in parental CHO cells; parental CHO-K1, ATP-induced calcium, Fluo-8 fluorescence; inhibition, % at 5.6 µM; 0.63% of 330,000 active; AID 463079;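 active means inhibition above that plate's mean sample inhibition plus 3 SD, cut at about 26% in these data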;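 further: 0% = ATP-challenged DMSO wells and 100% = DMSO wells without ATP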
#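 material = parental CHO cells | also added = ATP as calcium-mobilizing challenge | dosing = single point at 5.6 µM | detection = intracellular calcium via Fluo-8 no-wash fluorescent dye | read-out = % inhibition | benchmarks = low control ATP plus DMSO, high control DMSO only | repeats = one well per compound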
# TAAR1 ag: human TAAR1 agonism; Q96RJ0; CHO RD-HGA16 TAAR1, Fluo-8 calcium fluorescence; vehicle wells 0%, saturating PEA agonist 100%; activation, % at 3 µM; 0.99% of 360,000 active;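 active means activation above the mean activation of all test compounds in the run plus 3 SD, cut at about 38% in these data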
#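 Signal – calcium-sensitive Fluo-8 signal, excitation 470-495, emission 515-575 nm · System – RD-HGA16 (CHO) cells co-expressing Gα16 and hTAAR1 · Incubation – 17-24 h seeding, 75 min 37 °C dye, 30 min RT · Compound dosing – 3 µM single concentration · Repeats – no replicates (n 1)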
# GPR7 antag: blocks human GPR7 receptor signaling. P48145. GPR7-expressing cells, fluorescence antagonist assay. inhibition, % at 4.4 µM. 1.1% of 290,000 active. AID 1861; in the data active means inhibition above about 16%, passing the limit was not always enough;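 further: cells stimulated with the agonist NPW; 0% = agonist with vehicle and 100% = vehicle without agonist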
# Target sequence (P48145 whole entry, looked up): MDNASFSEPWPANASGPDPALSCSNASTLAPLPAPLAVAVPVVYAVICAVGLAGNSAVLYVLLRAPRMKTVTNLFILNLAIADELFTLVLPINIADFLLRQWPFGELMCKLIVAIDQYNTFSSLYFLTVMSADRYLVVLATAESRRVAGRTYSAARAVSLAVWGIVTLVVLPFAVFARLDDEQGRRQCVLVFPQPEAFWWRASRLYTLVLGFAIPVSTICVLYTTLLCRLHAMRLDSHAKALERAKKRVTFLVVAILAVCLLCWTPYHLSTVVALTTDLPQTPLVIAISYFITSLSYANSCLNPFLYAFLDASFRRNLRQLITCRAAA
# TAAR1 antagonist: antagonists of human TAAR1; Q96RJ0; CHO RD-HGA16 TAAR1, Fluo-8 calcium fluorescence, antagonist; inhibition, % at 3 µM; 1.5% of 360,000 active; AID 624466;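 active means inhibition above a per-plate cutoff, the mean inhibition of test compounds on that plate plus 3 SD, cut at about 49% in these data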;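 further: 0% = DMSO plus EC80 beta-PEA response and 100% = DMSO alone without agonist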
#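 Test system – hTAAR1-expressing CHO RD-HGA16 cells, Gα16-coupled · Also added – β-PEA at EC80 concentration, post-compound challenge · Compound – 3 µM, single point · Incubation – dye loading 75 min at 37 °C, then 30 min room temperature · Measured by – Fluo-8 intracellular calcium dye fluorescence, real-time kinetic reads · Benchmarks – vehicle and agonist controls · Replicates – singlicate, one well per test compound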
# OX1R antag-1: blocks the human orexin 1 receptor; 1.8% of 330,000 active; inhibition, % at 6.6 µM; O43613; OX1R-expressing cells, FRET antagonist read-out; AID 485270; in the data active means inhibition mostly above about 38%, no sharp cut-off; inactive means mostly below about 40%;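 further: 0% = agonist challenge alone and 100% = reference antagonist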
# Target sequence (O43613 whole entry, looked up): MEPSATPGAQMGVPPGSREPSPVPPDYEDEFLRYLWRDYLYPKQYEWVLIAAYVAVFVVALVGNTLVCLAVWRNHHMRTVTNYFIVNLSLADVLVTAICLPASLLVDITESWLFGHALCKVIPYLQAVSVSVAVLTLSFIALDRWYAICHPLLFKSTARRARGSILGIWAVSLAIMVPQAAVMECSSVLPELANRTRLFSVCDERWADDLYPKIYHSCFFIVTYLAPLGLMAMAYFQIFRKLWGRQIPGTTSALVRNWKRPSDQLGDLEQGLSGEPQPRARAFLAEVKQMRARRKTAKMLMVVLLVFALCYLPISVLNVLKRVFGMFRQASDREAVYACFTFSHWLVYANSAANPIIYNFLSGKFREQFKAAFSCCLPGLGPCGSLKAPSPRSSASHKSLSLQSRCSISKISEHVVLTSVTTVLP
# OX1R antag-2: blocks the human orexin 1 receptor. CHO/OX1R cells, Fluo-8 calcium fluorescence, orexin A. 0.43% of 330,000 active. O43613. inhibition, % at 5 µM;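 active means inhibition above its plate's threshold, mean inhibition of all tested compounds on the plate plus 3 SD, cut at about 37% in these data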;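 further: 0% = orexin A challenge wells and 100% = SB-334867-A antagonist wells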
# OX1R HTRF confirm: OX1R (human) antagonism, HTRF confirmed; inhibition, % at 6.6 µM; OX1R-expressing cells, HTRF antagonist assay; shares compounds with OX1R antag-1; 49% of 1,800 active; in the data active means inhibition above about 55%;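 further: CHO cells expressing OX1R stimulated with orexin A at about EC80; 0% = agonist challenge alone and 100% = reference antagonist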
# CHO-K1 HTRF cnt: signal in parental CHO-K1 cells, OX1R antagonist counter-screen | shares compounds with OX1R antag-1 | HTRF counterscreen | inhibition, % at 6.6 µM | 48% of 1,800 active | AID 493232; in the data active means inhibition above about 17%;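 further: 0% = agonist challenge with vehicle and 100% = vehicle alone without agonist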
# The depositor's hits bear a star; · = no result shown. Shown are actives, neighbours in structure and some others; about 4.5% of the full set was active somewhere.
SMILES,CHO parental Ca,TAAR1 ag,GPR7 antag,TAAR1 antagonist,OX1R antag-1,OX1R antag-2,OX1R HTRF confirm,CHO-K1 HTRF cnt
CC(=O)N(Cc1cccc(Br)c1)c1ccc(N2CCOCC2)c(Cl)c1,-8.9,2.5,8.9,6.8,12.2,-24.3,·,·
Oc1ccccc1CNc1cccc2cccnc12,-10.1,0.4,-12.9,-11.0,120.3*,-19.9,29.1,10.7
O=C(Nc1ccc2ncccc2c1)c1ccccc1Br,-10.8,·,-17.3,·,10.6,-11.1,·,·
COc1ccccc1-c1nnc(C2CCN(S(=O)(=O)c3cccc([N+](=O)[O-])c3)CC2)o1,-6.8,4.8,-0.5,13.8,17.4,-32.4,·,·
Cn1nc(C(=O)NCc2ccc(F)cc2)c2c1-c1ccccc1S(=O)(=O)C2,22.4,2.0,-13.0,13.4,14.8,-9.8,·,·
O=c1[nH]c2cc3c(cc2cc1CN(Cc1cccs1)Cc1nnnn1Cc1ccco1)OCCO3,-3.2,12.2,-6.6,-9.5,102.7*,-0.2,10.7,3.7
C=C(C)CN(CC)C(=O)CSc1ccc(S(=O)(=O)N2CCN(C)CC2)cn1,·,0.0,·,2.6,·,·,·,·
Cc1cc(N=NC(=O)c2ccccc2O)c2ccccc2c1O,-8.4,10.2,-7.4,14.6,120.0*,-18.0,94.0*,48.4*
Cc1c(NC(=O)CN2C(=O)NC(C)(c3ccccc3)C2=O)c(=O)n(-c2ccccc2)n1C (stereo not drawn),4.3,6.4,-7.3,-1.4,1.2,-6.6,·,·
O=[N+]([O-])c1ccc(C2=Nn3cnnc3SC2)cc1,-7.8,0.0,3.2,-27.0,87.8*,-29.9,57.8*,93.1*
Cn1c(SCC(=O)N/N=C/c2cc([N+](=O)[O-])ccc2O)nnc1-c1ccccc1,-19.1,-0.2,6.2,-13.3,1.3,-13.8,·,·
O=C1c2cccc3cccc(c23)C(=O)N1c1ccccn1,-11.8,3.2,3.7,-3.4,98.6*,-12.3,61.2*,60.3*
CC1(C)OC(=O)C(=NNc2ccc(O)cc2)C(=O)O1,23.1,2.9,-8.3,-20.8,82.1*,-3.8,19.3,24.0*
N#CC1=C(N)Oc2c(oc(CO)cc2=O)C1c1cccs1 (stereo not drawn),-11.2,0.6,-14.5,-7.0,76.8*,-11.0,17.8,22.0*
CCn1c2ccccc2c2cc(NC(=O)COC(=O)c3cc(OC)c(OC)cc3OC)ccc21,-17.2,0.0,-7.3,16.4,79.9*,19.1,88.8*,12.4
O=C(Nc1ccc(Cl)cc1)Nc1nc(-c2ccccc2)cs1,5.0,3.2,-12.1,12.4,2.5,12.8,·,·
Cc1ccc(N(C(=O)CS(=O)CC(=O)Nc2ccc(F)cc2)C(C(=O)NC2CCCCC2)c2ccco2)cc1 (stereo not drawn),-8.2,3.4,5.1,-23.8,18.1,-15.1,·,·
O=C(NCC1CCCO1)c1sc(=S)n2c1[nH]c(=O)c1ccc(C(=O)N3CCCCC3)cc12 (stereo not drawn),-8.2,10.3,-13.9,0.6,25.4,-10.7,·,·
NC(=S)N=Nc1c(O)[nH]c2ccc(F)cc12,-2.0,3.7,3.5,-0.3,83.5*,5.3,45.8,35.9*
O=C(NCCCn1ccnc1)c1cc([N+](=O)[O-])cc([N+](=O)[O-])c1,-9.0,1.6,-12.4,8.0,104.7*,-12.9,58.0*,87.2*
O=C1CSC(=S)N1/N=C/c1ccc(O)c(O)c1O,-2.7,·,-9.1,·,84.3*,-1.8,16.4,-4.0
O=C1c2cccc3cccc(c23)C(=O)N1c1ccncc1,-15.2,0.5,-3.6,-3.6,110.6*,-12.1,53.6,66.8*
Cn1c(O)c(N=NC(=O)c2ccco2)c2ccccc21,-28.0,1.0,-9.7,-4.7,166.3*,-9.4,83.4*,53.2*
CC(C)Oc1cccc(C(=O)NC(=S)Nc2cccc(NC(=O)c3ccccc3Cl)c2)c1,-14.8,0.6,-11.5,11.3,15.8,-31.4,·,·
Cc1ccc(C(C)C)c(OCC(=O)c2c(O)c3ccccc3oc2=O)c1,-7.7,-5.5,-7.9,6.8,82.1*,-13.9,36.4,2.2
SMILES,CHO parental Ca,TAAR1 ag,GPR7 antag,TAAR1 antagonist,OX1R antag-1,OX1R antag-2,OX1R HTRF confirm,CHO-K1 HTRF cnt
N#Cc1cc([N+](=O)[O-])ccc1Oc1ccc(-c2nnco2)cc1,5.8,4.1,13.0,-19.2,78.7*,-5.4,35.4,42.4*
Cc1ccc(-c2nc3c(C)cc(Br)cn3c2Cc2ccccc2C(F)(F)F)cc1,·,-0.2,·,5.4,·,·,·,·
COc1ccc2cc3c(N)c(C(=O)N4CCCC4)sc3nc2c1,-11.1,2.0,-10.9,-9.9,97.5*,6.2,88.8*,10.7
COc1ccc(-c2ccc(/C=C3/C(=N)N4C(C)=CSC4=NC3=O)o2)c([N+](=O)[O-])c1,-10.1,10.8,-4.7,41.0,90.6*,11.3,58.3*,18.0*
Cc1ccccc1C(=O)Nc1c(C(=O)N(CCN(C)C)Cc2ccco2)oc2ccccc12,-26.5,9.1,5.9,11.4,7.0,-24.3,·,·
O=C1c2cccc3c(N4CCCCC4)ccc(c23)C(=O)N1CCO,16.4,31.4,-0.1,23.2,11.9,21.0,·,·
CC(C)(C)NC(=O)C1(C)CCC(=O)N1C1CC1 (stereo not drawn),·,2.6,·,-22.9,·,·,·,·
CCn1c(SCc2nc(-c3ccccc3)no2)nnc1-c1cccs1,-24.6,8.8,18.1,-4.8,31.2,-7.5,·,·
Cc1ccc(S(=O)(=O)Nc2nc3ccc(S(=O)(=O)N4CCCC4)cc3s2)cc1,-10.4,5.2,-5.0,5.3,13.2,-11.3,·,·
CC(C)c1c(C(=O)N/N=C/c2ccc(OCc3ccc(F)cc3)cc2)nnn1-c1nonc1N,10.5,2.9,-2.5,-7.1,15.4,14.3,·,·
COC(=O)C1=C(C)N(CC2CC2)C(=NCc2cccc(C(F)(F)F)c2)N[C@H]1c1ccccc1,-8.1,·,·,·,7.2,2.7,·,·
CCc1ccc(-c2cc(C)no2)cc1S(=O)(=O)N1CCOc2ccc(C)cc21,-9.3,-1.0,-9.6,-19.5,28.7,-3.4,·,·
COc1cc2ccccc2cc1C(=O)Nc1ccccc1Cl,-16.8,2.7,1.9,-3.5,1.2,18.7,·,·
CCCc1nnc(NC(=O)CCC(=O)NC2CCCCCC2)s1,2.1,1.4,-6.3,-2.9,15.2,-27.7,·,·
COC(=O)c1cn(NC(=O)Cc2ccc(Cl)c(Cl)c2)c(=O)c2ccccc12,-18.3,3.0,-10.3,-14.1,87.2*,-19.4,80.6*,8.2
COc1ccc2nc(Nc3nc(C)c(C(C)=O)s3)sc2c1,-23.5,-2.3,-5.8,0.4,80.8*,4.0,52.0,1.6
COc1ccc(N=NC2=C(O)CC(C)(C)CC2=O)cc1,-4.4,1.6,-0.9,1.6,102.1*,-10.1,32.8,27.8*
CC(C)Cn1c(N)c(C(=O)COC(=O)CCNS(=O)(=O)c2ccccc2)c(=O)n(C)c1=O,-3.1,11.3,·,50.5*,98.6*,-9.9,22.2,2.4

# Screening results from PubChem.
